{
  "source": "ChEMBL document CHEMBL4251545",
  "about": "“Design and synthesis of cenocladamide analogues and their evaluation against breast cancer cell lines” (Medchemcomm, 2017)",
  "key": {"MDA-MB-231 [1]": {"tested_on": "MDA-MB-231", "assay": "Antiproliferative activity against human MDA-MB-231 cells at 20 uM after 3 days by DAPI staining-based fluorescence microscopic method relative to control", "type": "functional", "method_in_brief": "(§1)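 Controls were 0.5% DMSO (negative) and 1 μM doxorubicin (positive). Cells were fixed in 3.7% formaldehyde, stained with 0.4 μg mL–1 DAPI, and nuclei counted by automated fluorescence microscopy. Proliferation % and cell-loss % were calculated against a 24 h cell count and the DMSO 72 h count.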"}, "MDA-MB-231 [2]": {"tested_on": "MDA-MB-231", "assay": "Induction of reactive oxygen species generation in human MDA-MB-231 cells at 6 uM after 24 hrs by H2DCFDA dye-based fluorescence microscopic method", "type": "functional, cell-based", "details": "20 uM, in the assay text read “at 20 uM” for “at 6 uM”", "method_in_brief": "(§2)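 MDA-MB-231 cells were exposed for 3 or 24 h, with or without 3 mM N-acetyl-L-cysteine. Intracellular ROS was probed with 10 μM H2DCFDA for 30 min at 37 °C. After a PBS wash, fluorescence intensity was quantified by automated fluorescence microscopy. Cells were grown at 37 °C, 5% CO2.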"}, "MDA-MB-231 [3]": {"tested_on": "MDA-MB-231", "assay": "Induction of reactive oxygen species generation in human MDA-MB-231 cells at 20 uM after 24 hrs by H2DCFDA dye-based fluorescence microscopic method", "type": "functional, cell-based", "method_in_brief": "as §2"}, "MDA-MB-231 [4]": {"tested_on": "MDA-MB-231", "assay": "Cytotoxicity against human MDA-MB-231 cells by MitoTracker Deep Red staining-based fluorescence microscopic method", "type": "functional, cell-based", "method_in_brief": "(§3)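 Stained 60 min with 1 μg mL–1 Hoechst 33342 and 300 nM MitoTracker Deep Red in RPMI/10% FBS, then imaged by automated fluorescence microscopy. Mitochondrial mass taken as mean cytoplasmic MitoTracker intensity. Nuclear fragmentation index from an apoptosis image-analysis module.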"}, "MDA-MB-231 [5]": {"tested_on": "MDA-MB-231", "assay": "Induction of nuclear morphological changes in human MDA-MB-231 cells assessed as nuclear fragmentation by Hoechst 33342 staining-based fluorescence microscopic method", "type": "functional, cell-based", "method_in_brief": "as §3"}, "MDA-MB-231 [6]": {"tested_on": "MDA-MB-231", "assay": "Induction of reactive oxygen species generation in human MDA-MB-231 cells at 6 uM after 3 hrs in presence of N-acetyl-L-cysteine by H2DCFDA dye-based fluorescence microscopic method", "type": "functional, cell-based", "details": "20 uM, in the assay text read “at 20 uM” for “at 6 uM”", "method_in_brief": "as §2"}, "HMEC": {"tested_on": "HMEC", "assay": "Cytotoxicity against immortalized HMEC at 0.5 uM after 3 days by DAPI staining-based fluorescence microscopic method relative to control", "type": "cell-based", "details": "human, 72 h, 1 µM, in the assay text read “at 1 uM” for “at 0.5 uM”", "method_in_brief": "as §1"}, "BT-549 [7]": {"tested_on": "BT-549", "assay": "Cytotoxicity against human BT549 cells at 0.5 uM after 3 days by DAPI staining-based fluorescence microscopic method relative to control", "type": "functional", "details": "in the assay text read “at 1 uM” for “at 0.5 uM”", "method_in_brief": "as §1"}, "HCC38 [8]": {"tested_on": "HCC38", "assay": "Cytotoxicity against human HCC38 cells at 0.5 uM after 3 days by DAPI staining-based fluorescence microscopic method relative to control", "type": "functional", "details": "in the assay text read “at 1 uM” for “at 0.5 uM”", "method_in_brief": "as §1"}, "MDA-MB-468 [9]": {"tested_on": "MDA-MB-468", "assay": "Cytotoxicity against human MDA-MB-468 cells at 0.5 uM after 3 days by DAPI staining-based fluorescence microscopic method relative to control", "type": "functional", "details": "in the assay text read “at 1 uM” for “at 0.5 uM”", "method_in_brief": "as §1"}, "MCF7 [10]": {"tested_on": "MCF7", "assay": "Cytotoxicity against human MCF7 cells at 0.5 uM after 3 days by DAPI staining-based fluorescence microscopic method relative to control", "type": "functional", "details": "in the assay text read “at 1 uM” for “at 0.5 uM”", "method_in_brief": "as §1"}, "Hs-578T [11]": {"tested_on": "Hs-578T", "assay": "Cytotoxicity against human Hs 578T cells at 0.5 uM after 3 days by DAPI staining-based fluorescence microscopic method relative to control", "type": "functional", "details": "in the assay text read “at 1 uM” for “at 0.5 uM”", "method_in_brief": "as §1"}, "MDA-MB-231 [12]": {"tested_on": "MDA-MB-231", "assay": "Cytotoxicity against human MDA-MB-231 cells at 0.5 uM after 3 days by DAPI staining-based fluorescence microscopic method relative to control", "type": "functional", "details": "in the assay text read “at 1 uM” for “at 0.5 uM”", "method_in_brief": "as §1"}, "T47D [13]": {"tested_on": "T47D", "assay": "Cytotoxicity against human T47D cells at 0.5 uM after 3 days by DAPI staining-based fluorescence microscopic method relative to control", "type": "functional", "details": "in the assay text read “at 1 uM” for “at 0.5 uM”", "method_in_brief": "as §1"}, "MDA-MB-231 [14]": {"tested_on": "MDA-MB-231", "assay": "Cytotoxicity against human MDA-MB-231 cells at 20 uM after 3 days by DAPI staining-based fluorescence microscopic method relative to control", "type": "functional"}, "MDA-MB-231 [15]": {"tested_on": "MDA-MB-231", "assay": "Antiproliferative activity against human MDA-MB-231 cells after 3 days by DAPI staining-based fluorescence microscopic method", "type": "functional, cell-based", "details": "MDA-MB-231, 72 h", "method_in_brief": "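Fixed in 3.7% formaldehyde, nuclei stained with 0.4 μg mL–1 DAPI, counted by automated fluorescence microscopy. Proliferation normalised to 0.5% DMSO and to 24 h cell count; IC50 from dose response.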"}, "HCC38 [16]": {"tested_on": "HCC38", "assay": "Cytotoxicity against human HCC38 cells at 20 uM after 3 days by DAPI staining-based fluorescence microscopic method relative to control", "type": "functional"}, "MCF7 [17]": {"tested_on": "MCF7", "assay": "Cytotoxicity against human MCF7 cells at 20 uM after 3 days by DAPI staining-based fluorescence microscopic method relative to control", "type": "functional"}, "MDA-MB-231 [18]": {"tested_on": "MDA-MB-231", "assay": "Cell cycle arrest in human MDA-MB-231 cells assessed as accumulation at M phase at 25 uM after 72 hrs by pHH3 detection-based fluorescence microscopic method", "type": "functional", "method_in_brief": "(§4)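 Cells exposed 72 h to 0.2–25 μM, then pulsed 30 min with 30 μM EdU. Fixed in 3.7% paraformaldehyde, permeabilised with 0.1% Triton X100. EdU click-labelled with AF488. Blocked in 3% BSA, then anti-pHH3 (S10) 1:250 and AF647 secondary with Hoechst. S and M phases scored by automated imaging cell-cycle module.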"}, "BT-549 [19]": {"tested_on": "BT-549", "assay": "Cytotoxicity against human BT549 cells at 20 uM after 3 days by DAPI staining-based fluorescence microscopic method relative to control", "type": "functional"}, "MDA-MB-231 [20]": {"tested_on": "MDA-MB-231", "assay": "Induction of reactive oxygen species generation in human MDA-MB-231 cells at 6 uM after 3 hrs by H2DCFDA dye-based fluorescence microscopic method relative to control", "type": "functional", "method_in_brief": "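Exposed 3 or 24 h to 6 μM, with or without 3 mM N-acetyl-L-cysteine. Cells then loaded with 10 μM H2DCFDA for 30 min at 37 °C, washed with PBS, and fluorescence intensity read by automated fluorescence microscopy.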"}, "MDA-MB-231 [21]": {"tested_on": "MDA-MB-231", "assay": "Induction of necrosis in human MDA-MB-231 cells at 40 uM after 24 hrs by acridine orange/ethidium bromide staining-based flow cytometric method", "type": "functional, cell-based"}, "MDA-MB-231 [22]": {"tested_on": "MDA-MB-231", "assay": "Cell cycle arrest in human MDA-MB-231 cells assessed as accumulation at S phase at 25 uM after 72 hrs by EdU incorporation-based fluorescence microscopic method", "type": "functional", "method_in_brief": "as §4"}, "MDA-MB-468 [23]": {"tested_on": "MDA-MB-468", "assay": "Cytotoxicity against human MDA-MB-468 cells at 20 uM after 3 days by DAPI staining-based fluorescence microscopic method relative to control", "type": "functional"}, "Hs-578T [24]": {"tested_on": "Hs-578T", "assay": "Cytotoxicity against human Hs 578T cells at 20 uM after 3 days by DAPI staining-based fluorescence microscopic method relative to control", "type": "functional"}, "SK-BR-3": {"tested_on": "SK-BR-3", "assay": "Cytotoxicity against human SKBR3 cells at 20 uM after 3 days by DAPI staining-based fluorescence microscopic method relative to control", "type": "functional"}, "T47D [25]": {"tested_on": "T47D", "assay": "Cytotoxicity against human T47D cells at 20 uM after 3 days by DAPI staining-based fluorescence microscopic method relative to control", "type": "functional"}},
  "note": "The source made the active and inactive calls. No cut-off for these calls is given here.",
  "data": [
    {"molecule": "COc1cc(CCC(=O)N2C=CC(=O)CC2)cc(OC)c1OC", "values": [
      {"measurement": "Activity", "setting": "MDA-MB-231 [1]", "result": "inactive"}
    ]},
    {"molecule": "O=C1C=CN(C(=O)/C=C/c2ccccc2)CC1", "values": [
      {"measurement": "Activity", "setting": "MDA-MB-231 [1]", "result": 50, "unit": "%"}
    ]},
    {"molecule": "COc1cc(/C=C/C(=O)N2CCCCC2)cc(OC)c1O", "values": [
      {"measurement": "Activity", "setting": "MDA-MB-231 [2]", "result": "inactive"},
      {"measurement": "Activity", "setting": "MDA-MB-231 [3]", "result": "inactive"},
      {"measurement": "Activity", "setting": "MDA-MB-231 [4]", "result": "inactive"},
      {"measurement": "Activity", "setting": "MDA-MB-231 [5]", "result": "inactive"},
      {"measurement": "Activity", "setting": "MDA-MB-231 [6]", "result": "inactive"}
    ]},
    {"molecule": "COc1cccc2c1C(=O)c1c(O)c3c(c(O)c1C2=O)C[C@@](O)(C(=O)CO)C[C@@H]3O[C@H]1C[C@H](N)[C@H](O)[C@H](C)O1", "note": "[DOXORUBICIN]", "values": [
      {"measurement": "Activity", "setting": "HMEC", "result": 23.9, "unit": "%"},
      {"measurement": "Activity", "setting": "BT-549 [7]", "result": "0.2 - 50%"},
      {"measurement": "Activity", "setting": "HCC38 [8]", "result": "0.2 - 50%"},
      {"measurement": "Activity", "setting": "MDA-MB-468 [9]", "result": "0.2 - 50%"},
      {"measurement": "Activity", "setting": "MCF7 [10]", "result": "0.2 - 50%"},
      {"measurement": "Activity", "setting": "Hs-578T [11]", "result": "0.2 - 50%"},
      {"measurement": "Activity", "setting": "MDA-MB-231 [12]", "result": "0.2 - 50%"},
      {"measurement": "Activity", "setting": "T47D [13]", "result": "0.2 - 50%"}
    ]},
    {"molecule": "COc1cc(/C=C/C(=O)N2C=CC(=O)CC2)cc(OC)c1OC", "values": [
      {"measurement": "Activity", "setting": "MDA-MB-231 [1]", "result": 50, "unit": "%"}
    ]},
    {"molecule": "COc1cc(/C=C/C(=O)N2CCC(=O)CC2)cc(OC)c1O", "values": [
      {"measurement": "Activity", "setting": "MDA-MB-231 [14]", "result": 60, "unit": "%"},
      {"measurement": "IC50", "setting": "MDA-MB-231 [15]", "result": 6.6, "unit": "µM"},
      {"measurement": "Activity", "setting": "HCC38 [16]", "result": ">=15 - 80%"},
      {"measurement": "Activity", "setting": "MCF7 [17]", "result": ">=15 - 80%"},
      {"measurement": "Activity", "setting": "MDA-MB-231 [18]", "result": "inactive"},
      {"measurement": "Activity", "setting": "BT-549 [19]", "result": ">=15 - 80%"},
      {"measurement": "Activity", "setting": "MDA-MB-231 [4]", "result": "Active"},
      {"measurement": "Activity", "setting": "MDA-MB-231 [20]", "result": 20, "unit": "%"},
      {"measurement": "Activity", "setting": "MDA-MB-231 [21]", "result": "Active"},
      {"measurement": "Activity", "setting": "MDA-MB-231 [22]", "result": "inactive"},
      {"measurement": "Activity", "setting": "MDA-MB-468 [23]", "result": ">=15 - 80%"},
      {"measurement": "Activity", "setting": "Hs-578T [24]", "result": ">=15 - 80%"},
      {"measurement": "Activity", "setting": "SK-BR-3", "result": ">=15 - 80%"},
      {"measurement": "Activity", "setting": "T47D [25]", "result": ">=15 - 80%"},
      {"measurement": "Activity", "setting": "MDA-MB-231 [5]", "result": "Active"}
    ]}
  ]
}
